The values that follow come from ChEMBL document CHEMBL1157010, “Synthesis and in vivo evaluation of 3,4-disubstituted gababutins” (Bioorg Med Chem Lett, 2010).

Data set [1] in a line: Displacement of [3H]gabapentin from Voltage-dependent calcium channel subunit alpha-2/delta in pig cerebral cortex by scintillation counting. It counts as tissue-based, Sus scrofa. In general terms: Loss of bound radioactivity is the signal in a displacement assay; it reports binding, not function.
A short description of data set [2]: Elimination half life in rat. It is filed as ADME, organism-based. Particulars: in vivo, read-out: beta t1/2 (converted).
The subject of data set [3] is Rattus norvegicus. Put plainly: Sedative activity in rat water lick conflict model of anxiety at 100 mg/kg, po. It counts as organism-based. Details: dose 100 mg/kg, route oral. Conditions: in vivo.
In data set [4] the test system is Rattus norvegicus. Kind of data set: Anxiolytic activity in po dosed rat water lick conflict model of anxiety assessed as increase in number of shocks received. It is filed as functional. The procedure, abridged: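 Rat drinking-conflict model with oral dosing across a range of doses. The read-out was the mean number of shock episodes received per rat over 10 min, where a greater number of shocks indicates reduced anxiety. The minimum effective dose was determined, with significance tested against vehicle (P <0.05).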

A short description of data set [5]: Bioavailability in rat. It is filed as ADME, organism-based. Conditions: in vivo.
The subject of data set [6] is Rattus norvegicus. Kind of data set: Sedative activity in rat at > 100 mg/kg, po. It is filed as organism-based. Details: dose 100 mg/kg, route oral. Conditions: in vivo.
The subject of data set [7] is Rattus norvegicus. Kind of data set: Antiinflammatory activity against carrageenan-induced thermal hyperalgesia in rat assessed as paw withdrawal from heat at 30 mg/kg, po after 2 hrs. Details: dose 30 mg/kg. It counts as functional, organism-based. The procedure, abridged:
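Rats received intraplantar carrageenan in the paw, and inflammation and hyperalgesia developed within 2 h. At that point the compound was given orally. Reversal of thermal hyperalgesia was read as time to paw withdrawal. Significance was tested against vehicle (P <0.05, P <0.01).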

Data set [8] in a line: Tmax in rat. It is filed as ADME, organism-based. Particulars: in vivo.
The nature of data set [9]: Lipophilicity, log D at pH 7.4. It counts as physicochemical. Conditions: buffer.
Data set [10] in a line: Clearance in rat. Conditions: in vivo. It is filed as ADME, organism-based.

Structures are written as SMILES. pIC50: −log10 of the molar value. Calls of active or inactive are those of the source. No cut-off for these calls is given here.

The term pIC50 denotes the negative decadic logarithm of the IC50, by convention in mol/L. As to `CC[C@@H]1C[C@](CN)(CC(=O)O)C[C@@H]1CC`, the negative-log IC50 (pIC50) in [1] was 5.38.

With `CCC[C@H]1CC(CN)(CC(=O)O)C[C@@H]1C` (mixture of isomers), in [1], the negative logarithm of the IC50 (pIC50) is 7.68.

Turning to `C[C@@H]1CC[C@@](CN)(CC(=O)O)C1`, the negative logarithm of the IC50 (pIC50) in data set [1] is 7.15.

In general, bioavailability refers to dose-corrected exposure relative to a reference, in per cent. For orientation: Tmax means the time at which the peak concentration occurs. By logD is commonly meant lipophilicity at a set pH, counting ionised and neutral species. The low end stands for a more hydrophilic compound, the high end for a more lipophilic compound. What is called clearance is the rate of elimination divided by the concentration. The low end stands for a low capacity for elimination, the high end for a high capacity for elimination. As for `C[C@H]1CC(CN)(CC(=O)O)C[C@@H]1C` (relative stereo) [ATAGABALIN], the half-life in data set [2] was 2.4 h. In [1], the negative-log IC50 (pIC50) is 7.66. Also, the Activity entry with Rattus norvegicus [3] was “Toxic”; with Rattus norvegicus [4], “Dose-dependent effect”; with Rattus norvegicus [6], “Toxic”. For the same compound, the minimal effective dose with Rattus norvegicus [4] (read-out: MED) amounted to 10 mg/kg. For the same compound, the bioavailability in data set [5] was 87%. In addition, the result in the data set with Rattus norvegicus [7] was Active. The time to peak (Tmax) in data set [8] is 1.2 h. Moreover, the logD in data set [9] was -1. The clearance in data set [10] is 4 mL/min/kg.

For `C[C@@H]1C[C@](CN)(CC(=O)O)C[C@@H]1C`, the negative-log IC50 (pIC50) in [1] is 6.82.

Turning to `C[C@@H]1CC[C@](CN)(CC(=O)O)C1`, the negative logarithm of the IC50 (pIC50) in data set [1] was 7.52.

Turning to `CC[C@H]1CC(CN)(CC(=O)O)C[C@@H]1CC` (racemic), in [1], the pIC50 was 5.96.

In the case of `C[C@@H]1C[C@@](CN)(CC(=O)O)C[C@@H]1C`, the pIC50 in data set [1] is 6.97.

Turning to `C[C@@H]1CC(CN)(CC(=O)O)C[C@H]1C`, the negative-log IC50 (pIC50) in data set [1] is 6.05.
